Experimental data reported in publication PMC13252795 (International journal for parasitology, 2017).

Tests used:
[1] = biological target: recombinant BbCDPK1 (rBbCDPK1) (Besnoitia besnoiti, UniProt A0A290U7L2); experiment: BbCDPK1 enzymatic activity inhibition, Kinase-Glo luciferase assay; assay type: biochemical
[2] = system: Marc-145 cells; experiment: Mammalian cell toxicity, XTT cell viability assay; assay type: cell-based; settings: uninfected Marc-145 cells, 5 μM, 72 h
Summary of the method: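 Exponential-phase Marc-145 cells were seeded at 2 × 10^5 cells/mL together with test compound dissolved in DMSO, in quadruplicate, and grown 72 h at 37 °C in humidified 5% CO2. XTT reagent was then added for 4 h, and […]. Percent growth inhibition was calculated relative to the DMSO vehicle.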

[3] = system: B. besnoiti tachyzoites (Bb-Spain1) in Marc-145 cells; experiment: Short term dose-response assays, EC50 and EC99 determination by qPCR; assay type: cell-based, Besnoitia besnoiti
[4] = system: B. besnoiti tachyzoites (Bb-Spain1) in HFF cells; experiment: Transmission electron microscopy of B. besnoiti-infected HFF treated with BKIs; assay type: cell-based, Besnoitia besnoiti; settings: 5 μM, HFF cells, 4, 6 and 8 days; listed as BKI-1294
[5] = cattle; ref Huang et al., 2015; Schaefer et al., 2016; Hulverson et al., 2017; cited from earlier work

Compound: CCOc1ccc2cc(-c3nn(CC4CCN(C)CC4)c4ncnc(N)c34)ccc2c1 [Compound 1294]
- IC50 values against BbCDPK1 (in words) [1]: lower nanomolar range
- Percentage of cytotoxicity compared to DMSO-treated negative control [2]: 5.2%
- EC99 (B. besnoiti) ([3]; BKI added at 0 hpi, 3-day proliferation assay, qPCR, Marc-145 cells): 2.38 µM
- EC50 ([3]; Besnoitia besnoiti, MARC145, 72 h, read-out: EC50 (B. besnoiti)): 45 nM
- Effect on ultrastructure of tachyzoites (TEM) [4]: formed multinucleated complexes
- Plasma levels achieved [5]: up to 5 μM
